Measurements as given in paper PMC5444390 (Journal of medicinal chemistry, 2016).

How the values were obtained:
[1] = system: Hsp90 client proteins (EGFR, Her2, C-Raf) and Hsp90 in MCF7 cells; assay: Western blot for Hsp90 client proteins and Hsp90, MCF7 lysates; format: cell-based; details: MCF7, 12 h
Outline: (§1)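 MCF7 (Advanced DMEM/F12, 2 mM L-glutamine) or A549 (F12K) cells, with 10% FBS and pen/strep at 37 °C, 5% CO2. […] M-PER lysates with protease/phosphatase inhibitors, 15 µg protein on reducing 10% gels, PVDF, HRP-chemiluminescence.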

[2] = system: Hsp90 client proteins (EGFR, Her2, C-Raf) and Hsp90 in A549 cells; assay: Western blot for Hsp90 client proteins and Hsp90, A549 lysates; format: cell-based; details: for Hsp90 client levels: A549, 12 or 24 h
Outline: as §1

[3] = system: Her3 and wild-type B-Raf in A549 cells; assay: Western blot for Her3 and wild-type B-Raf; format: cell-based; details: for Her3 and wild-type B-Raf levels, control compounds: A549, 12 and 24 h, five-times the reported IC50
Outline: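 Cells harvested in cold PBS, lysed in M-PER with protease/phosphatase inhibitors, 15 µg protein resolved on reducing 10% gels, transferred to PVDF, immunoblotted for Her3 and B-Raf, HRP-chemiluminescent detection.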

[4] = molecular target: wild type B-Raf / c-Raf heterodimer in A549 cells (Homo sapiens, UniProt P15056); assay: Co-immunoprecipitation of B-Raf, A549 lysates; format: cell-based; details: A549, 24 h, five-times IC50
Sequence of wild type B-Raf / c-Raf heterodimer in A549 cells (P15056 whole entry, one chain of several): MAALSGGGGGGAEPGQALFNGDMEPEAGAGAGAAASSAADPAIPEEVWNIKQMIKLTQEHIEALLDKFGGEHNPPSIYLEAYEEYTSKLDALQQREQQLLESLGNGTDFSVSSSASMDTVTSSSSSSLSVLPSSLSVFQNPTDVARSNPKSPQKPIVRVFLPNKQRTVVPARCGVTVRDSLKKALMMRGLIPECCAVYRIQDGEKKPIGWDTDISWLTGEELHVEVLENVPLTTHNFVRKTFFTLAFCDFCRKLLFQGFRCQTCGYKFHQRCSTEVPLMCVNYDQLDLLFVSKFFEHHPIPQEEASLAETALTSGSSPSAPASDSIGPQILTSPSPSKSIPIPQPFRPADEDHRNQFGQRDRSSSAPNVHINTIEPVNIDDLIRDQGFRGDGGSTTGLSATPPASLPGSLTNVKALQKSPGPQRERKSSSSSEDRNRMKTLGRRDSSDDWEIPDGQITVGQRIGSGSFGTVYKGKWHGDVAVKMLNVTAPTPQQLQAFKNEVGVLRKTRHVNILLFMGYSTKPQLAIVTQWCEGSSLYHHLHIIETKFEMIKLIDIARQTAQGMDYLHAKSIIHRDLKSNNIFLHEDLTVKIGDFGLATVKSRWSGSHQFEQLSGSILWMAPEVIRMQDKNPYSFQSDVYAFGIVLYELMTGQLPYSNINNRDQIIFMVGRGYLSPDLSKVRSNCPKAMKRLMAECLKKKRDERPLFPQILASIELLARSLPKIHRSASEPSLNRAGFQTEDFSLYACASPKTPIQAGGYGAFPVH

[5] = system: Hsp90 luciferase refolding activity in PC3-MM2 cells; assay: Luciferase refolding assay; format: cell-based; details: 0–100 μM, 1 h
Outline: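 Heat-denatured luciferase: luciferase-expressing PC3-MM2 cells were heated 8–12 min at 50 °C in DMEM until luminescence was 1% of initial. They were added (60,000 cells/100 µL final) to test compound, 0–100 µM, 1% DMSO final, and incubated 1 h. Luciferin/CoA/ATP reagent (tricine pH 7.8) was added and luminescence read immediately (0.5 s). Refolding was normalized to 1% DMSO = 100%. Triplicate concentrations, dose-response curves.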

[6] = system: MAPK pathway (EGFR, C-Raf, MEK, ERK, p-MEK, p-ERK) in A549 cells; assay: Western blot for MAPK pathway proteins, p-MEK and p-ERK, A549 lysates; format: cell-based
[7] = system: A549 lung cancer cell line; assay: Anti-proliferation; format: cell-based; details: 0.15 μM versus 1.7 μM
[8] = system: p-Akt and total Akt in A549 cells; assay: Western blot for p-Akt and total Akt, A549 lysates; format: cell-based; details: A549, 2 to 12 h (Supplementary Figure 2)
[9] = system: A549 lung cancer cell line; details: cited from earlier work
[10] = system: Hsp90 client proteins and Hsp90; assay: Western blot for clients and Hsp90 with geldanamycin; format: cell-based; details: Supplementary Figure 1
[11] = A549, 750 nM, 2 to 12 h, vs vehicle

Structure (SMILES): Cc1c(OC2CCN(C)CC2)ccc2cc(NC(=O)Nc3ccccc3)c(=O)oc12 [Compound 1, 1-(8-methyl-7-((1-methylpiperidin-4-yl)oxy)-2-oxo-2H-chromen-3-yl)-3-phenylurea]
- Hsp90 client levels (EGFR, Her2, C-Raf) ([1]; high concentration (five-times IC50), vs vehicle): decreased levels
- Hsp90 levels ([1]; low and high concentrations): comparable to vehicle
- Hsp90 client levels (EGFR, Her2, C-Raf) ([2]; A549, 12 h, high concentration (five-times IC50), vs vehicle): decreased levels
- Hsp90 levels ([2]; A549, 12 h, low and high concentrations): comparable to vehicle

Structure (SMILES): COc1cccc(-c2cc(NC(=O)Nc3cc4ccc(OC5CCN(C)CC5)c(C)c4oc3=O)ccc2OC)c1 [Compound 2, 1-(3′,6-dimethoxy-[1,1′-biphenyl]-3-yl)-3-(8-methyl-7-((1-methylpiperidin-4-yl)oxy)-2-oxo-2H-chromen-3-yl)urea]
- Hsp90 client protein levels ([1]; low (half IC50) and high (five-times IC50) concentrations): unchanged
- Her3 and wild-type B-Raf levels ([3]; A549, 24 h, five-times IC50): comparable to vehicle
- Hsp90 client protein levels ([2]; A549, 12 h, low (half IC50) and high (five-times IC50) concentrations): unchanged
- Dimerization of wild type B-Raf and c-Raf (co-immunoprecipitation) [4]: does not result in dimerization
- Inhibition of firefly luciferase re-maturation [5]: does not inhibit
- EGFR and C-Raf levels [6, 11]: remained constant
- Total MEK and ERK levels [6, 11]: remained constant
- p-MEK levels ([6]; A549, 750 nM, 12 h): undetectable
- p-MEK and p-ERK levels ([6]; A549, 12 h, high concentration (five-times IC50, 750 nM)): significantly lower levels
- p-MEK and p-ERK levels ([6]; A549, 12 h, low concentration (half IC50, 70nM)): little effect
- p-MEK and p-ERK levels ([6]; A549, 24 h, 750 nM): only slightly increased compared to 12 hours
- IC50 of 2 relative to IC50 of TAK-632 [7]: one tenth
- p-Akt and total Akt levels [8]: unaffected

Structure (SMILES): Cc1c(OC2CCN(C)CC2)ccc2cc(NC(=O)Nc3cccc(-c4ccccc4)c3)c(=O)oc12 [Compound 3, 1-([1,1′-biphenyl]-3-yl)-3-(8-methyl-7-((1-methylpiperidin-4-yl)oxy)-2-oxo-2H-chromen-3-yl)urea]
- Hsp90-dependent client protein levels ([2]; A549, 24 h, five-times IC50): decreased levels
- Hsp90 levels ([2]; A549, 24 h, five-times IC50): constant levels

Structure (SMILES): COc1ccc(NC(=O)Nc2cc3ccc(OC4CCN(C)CC4)c(C)c3oc2=O)cc1-c1ccccc1 [Compound 4, 1-(6-methoxy-[1,1′-biphenyl]-3-yl)-3-(8-methyl-7-((1-methylpiperidin-4-yl)oxy)-2-oxo-2H-chromen-3-yl)urea]
- Hsp90 client levels ([2]; five-times IC50): did not result in decreased client levels
- p-MEK and pERK levels ([6]; A549, 12 h, five-times IC50, vs vehicle): decreased
- p-MEK and p-ERK levels ([6]; A549, 24 h, five-times IC50): reestablished

Structure (SMILES): COc1cccc(-c2cccc(NC(=O)Nc3cc4ccc(OC5CCN(C)CC5)c(C)c4oc3=O)c2)c1 [Compound 5, 1-(3′-methoxy-[1,1′-biphenyl]-3-yl)-3-(8-methyl-7-((1-methylpiperidin-4-yl)oxy)-2-oxo-2H-chromen-3-yl)urea]
- Hsp90 client levels ([2]; five-times IC50): did not result in decreased client levels
- p-MEK levels ([6]; A549, 12 and 24 h, five-times IC50): unchanged
- p-ERK levels ([6]; A549, 12 h, five-times IC50): decreased
- p-ERK levels ([6]; A549, 24 h, five-times IC50): comparable to vehicle
- p-MEK and p-ERK levels ([6]; A549, 24 h, five-times IC50): reestablished

Structure (SMILES): N#Cc1c(Oc2ccc(F)c(NC(=O)Cc3cccc(C(F)(F)F)c3)c2)ccc2nc(NC(=O)C3CC3)sc12 [TAK-632]
- Her3 and wild-type B-Raf levels, control compounds [3]: remained unaffected
- IC50 ([9]; read-out: IC50 value against A549 (reported), A549 lung cancer cell line): 1700 nM

Structure (SMILES): COC1=C2C[C@@H](C)C[C@H](OC)[C@H](O)[C@@H](C)/C=C(\C)[C@H](OC(N)=O)[C@@H](OC)/C=C\C=C(/C)C(=O)NC(=CC1=O)C2=O [geldanamycin (GDA), geldanamycin]
- Hsp90 client levels [10]: decreased client levels
- Cellular levels of Hsp90 ([10]; at concentrations that decreased clients): increased cellular levels of Hsp90

Structure (SMILES): CNC(=O)c1cc(Oc2ccc(NC(=O)Nc3ccc(Cl)c(C(F)(F)F)c3)cc2)ccn1 [sorafenib]
- Her3 levels ([3]; A549, sorafenib at five-times the reported IC50 (14 μM), 12 and 24 h): time-dependent increase

Structure (SMILES): CCCS(=O)(=O)Nc1ccc(F)c(C(=O)c2c[nH]c3ncc(-c4ccc(Cl)cc4)cc23)c1F [vemurafenib]
- Her3 and wild-type B-Raf levels, control compounds [3]: little effect
- Activity against the A549 cell line ([9]; A549 expresses only wild-type B-Raf): relatively inactive
